{"data": "Measured values pooled from the literature", "cell line": "NCI-H460", "effect on": "cell growth or viability", "note": "Lines come from different studies, so protocols differ. pEC50, pIC50: −log10 of the molar value."}
{"SMILES": "COc1cc([C@@H]2c3cc4c(cc3[C@H](O)[C@H]3COC(=O)[C@H]23)OCO4)cc(OC)c1OC", "method": "MTT", "time": "72 h", "quantity": "pEC50", "value": 9.70}
{"SMILES": "C1COCCN1.COc1ccc(/C=C\\c2cc(I)c(OC)c(I)c2)cc1OP(=O)(O)O", "method": "SRB", "time": "48 h", "quantity": "GI50", "value": "0.033 µg/mL"}
{"SMILES": "Cc1cccc(-n2ncc(Cl)c(Cl)c2=O)c1", "method": "resazurin", "time": "96 h", "quantity": "pIC50", "value": 5.82}
{"SMILES": "N.N.[Cl][Pt][Cl]", "time": "24 h", "quantity": "pIC50", "value": 4.30}
{"SMILES": "N.N.[Cl][Pt][Cl]", "quantity": "pIC50", "value": 4.72}
{"SMILES": "CN1C[C@H](C(=O)N[C@]2(C)O[C@@]3(O)[C@@H]4CCCN4C(=O)[C@H](Cc4ccccc4)N3C2=O)C=C2c3cccc4[nH]cc(c34)C[C@H]21", "method": "MTT", "time": "72 h", "quantity": "pEC50", "value": "~4.60"}
{"SMILES": "C=C(C)[C@@H]1CC[C@]2(CO)CC[C@]3(C)[C@H](CC[C@@H]4[C@@]5(C)CC[C@H](O)C(C)(C)[C@@H]5CC[C@]43C)[C@@H]12", "time": "48 h", "quantity": "pIC50", "value": 4.94}
{"SMILES": "N.N.[Cl][Pt][Cl]", "method": "MTT", "time": "72 h", "quantity": "pIC50", "value": 5.52}
